Experimental findings from PubChem BioAssay AID1793 (Vanderbilt High Throughput Screening Facility, 2009) are described below.

What all share (experiment): off-target binding across receptor and channel panel, profiling panel, selectivity assay for Cl- transport modulator project, biochemical, MDS panel, antagonist ancillary profile (AID 1793)
Test [1] addresses Alpha-2A adrenergic receptor (Homo sapiens) (UniProt P08913). The conditions noted are these: MDS Pharma radioligand binding panel, % inhibition; measured here: Adrenergic a2A human; at 10 µM; stronger effect = higher value. The procedure, abridged:
(§1)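 test system = off-target panel spanning GPCRs, ion channels plus transporters | doses = lead compound at one single concentration, 10 µM | read-out basis = off-target activity per panel target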

In test [2] the target is Androgen receptor (Rattus norvegicus) (UniProt P15207). To be noted: MDS Pharma radioligand binding panel, % inhibition; measured here: Androgen receptor rat; at 10 µM; stronger effect = higher value. Summed up:
as §1

Test [3] addresses B1 bradykinin receptor (Homo sapiens) (UniProt P46663). The conditions noted are these: MDS Pharma radioligand binding panel, % inhibition; measured here: Bradykinin B1 human; at 10 µM; stronger effect = higher value. Summed up: as §1
The target of test [4] is Alpha-1A adrenergic receptor (Rattus norvegicus) (UniProt P43140). To be noted: MDS Pharma radioligand binding panel, % inhibition; measured here: Adrenergic a1A rat; at 10 µM; stronger effect = higher value. The procedure, abridged: as §1
Chain of Alpha-1A adrenergic receptor (Rattus norvegicus) (P43140 whole entry, looked up): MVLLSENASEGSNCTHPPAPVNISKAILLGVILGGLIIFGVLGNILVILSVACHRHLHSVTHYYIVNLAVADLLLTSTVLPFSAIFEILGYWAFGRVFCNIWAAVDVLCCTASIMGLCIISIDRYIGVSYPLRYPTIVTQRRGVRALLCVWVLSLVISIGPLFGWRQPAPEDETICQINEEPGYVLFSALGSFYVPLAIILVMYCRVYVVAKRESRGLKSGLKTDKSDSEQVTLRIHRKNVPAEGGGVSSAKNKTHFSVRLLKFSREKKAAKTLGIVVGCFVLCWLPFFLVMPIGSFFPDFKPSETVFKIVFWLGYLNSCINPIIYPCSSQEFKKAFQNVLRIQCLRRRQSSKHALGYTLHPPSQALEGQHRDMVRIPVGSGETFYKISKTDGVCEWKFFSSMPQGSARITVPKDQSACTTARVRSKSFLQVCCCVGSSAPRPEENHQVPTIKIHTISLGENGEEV
Test [5] has as its target Beta-1 adrenergic receptor (Homo sapiens) (UniProt P08588). The conditions noted are these: MDS Pharma radioligand binding panel, % inhibition; measured here: Adrenergic b1 human; at 10 µM; stronger effect = higher value. Summed up:
as §1

Test [6] has as its target Alpha-1B adrenergic receptor (Rattus norvegicus) (UniProt P15823). The conditions noted are these: MDS Pharma radioligand binding panel, % inhibition; measured here: Adrenergic a1B rat; at 10 µM; stronger effect = higher value. Summed up:
as §1

Test [7] has as its target Alpha-1D adrenergic receptor (Homo sapiens) (UniProt P25100). To be noted: MDS Pharma radioligand binding panel, % inhibition; measured here: Adrenergic a1D human; at 10 µM; stronger effect = higher value. Summed up: as §1
The target of test [8] is Adenosine receptor A2a (Homo sapiens) (UniProt P29274). To be noted: MDS Pharma radioligand binding panel, % inhibition; measured here: Adenosine A2 human; at 10 µM; stronger effect = higher value. The procedure, abridged:
as §1

The target in test [9] is Voltage-dependent L-type calcium channel subunit alpha-1C (Rattus norvegicus) (UniProt P22002). To be noted: MDS Pharma radioligand binding panel, % inhibition; measured here: L-type Ca channel BTZ rat; at 10 µM; stronger effect = higher value. Summed up: as §1
Test [10] concerns the target B2 bradykinin receptor (Homo sapiens) (UniProt P30411). To be noted: MDS Pharma radioligand binding panel, % inhibition; measured here: Bradykinin B2 human; at 10 µM; stronger effect = higher value. Summed up:
as §1

Test [11] concerns the target Adenosine receptor A1 (Homo sapiens) (UniProt P30542). To be noted: MDS Pharma radioligand binding panel, % inhibition; at 10 µM; stronger effect = higher value. The procedure, abridged:
as §1

The target in test [12] is Adenosine receptor A3 (Homo sapiens) (UniProt P0DMS8). The conditions noted are these: MDS Pharma radioligand binding panel, % inhibition; measured here: Adenosine A3 human; at 10 µM; stronger effect = higher value. The procedure, abridged: as §1
In test [13] the target is Beta-2 adrenergic receptor (Homo sapiens) (UniProt P07550). To be noted: MDS Pharma radioligand binding panel, % inhibition; measured here: Adrenergic b2 human; at 10 µM; stronger effect = higher value. Summed up:
as §1

Chain of Alpha-1D adrenergic receptor (Homo sapiens) (P25100 whole entry, looked up): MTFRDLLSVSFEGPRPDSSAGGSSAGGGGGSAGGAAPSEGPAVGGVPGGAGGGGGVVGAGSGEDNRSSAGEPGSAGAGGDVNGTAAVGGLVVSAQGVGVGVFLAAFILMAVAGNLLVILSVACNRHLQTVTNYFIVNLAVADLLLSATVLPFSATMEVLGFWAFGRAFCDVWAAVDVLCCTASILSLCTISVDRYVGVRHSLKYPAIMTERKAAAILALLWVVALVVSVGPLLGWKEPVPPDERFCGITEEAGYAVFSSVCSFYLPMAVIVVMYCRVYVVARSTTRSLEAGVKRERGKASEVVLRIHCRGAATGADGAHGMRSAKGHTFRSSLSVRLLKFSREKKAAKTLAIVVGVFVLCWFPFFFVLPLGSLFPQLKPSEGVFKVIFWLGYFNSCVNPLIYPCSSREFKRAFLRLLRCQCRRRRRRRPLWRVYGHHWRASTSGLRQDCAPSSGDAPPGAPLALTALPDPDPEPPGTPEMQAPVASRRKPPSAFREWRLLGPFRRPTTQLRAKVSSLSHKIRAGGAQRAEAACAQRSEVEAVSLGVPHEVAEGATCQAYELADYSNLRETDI
Chain of Alpha-2A adrenergic receptor (Homo sapiens) (P08913 whole entry, looked up): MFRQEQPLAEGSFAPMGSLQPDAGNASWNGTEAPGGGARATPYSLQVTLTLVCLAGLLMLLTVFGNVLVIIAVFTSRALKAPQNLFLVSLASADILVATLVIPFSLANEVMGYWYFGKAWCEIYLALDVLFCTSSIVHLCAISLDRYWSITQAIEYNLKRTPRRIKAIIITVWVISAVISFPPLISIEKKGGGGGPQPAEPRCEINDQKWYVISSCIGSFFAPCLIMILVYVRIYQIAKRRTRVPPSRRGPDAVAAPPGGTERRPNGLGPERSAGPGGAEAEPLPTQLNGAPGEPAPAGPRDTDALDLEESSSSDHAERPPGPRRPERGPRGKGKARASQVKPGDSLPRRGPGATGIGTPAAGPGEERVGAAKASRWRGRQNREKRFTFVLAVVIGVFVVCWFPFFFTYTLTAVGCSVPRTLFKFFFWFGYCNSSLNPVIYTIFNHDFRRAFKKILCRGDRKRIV
Chain of Beta-2 adrenergic receptor (Homo sapiens) (P07550 whole entry, looked up): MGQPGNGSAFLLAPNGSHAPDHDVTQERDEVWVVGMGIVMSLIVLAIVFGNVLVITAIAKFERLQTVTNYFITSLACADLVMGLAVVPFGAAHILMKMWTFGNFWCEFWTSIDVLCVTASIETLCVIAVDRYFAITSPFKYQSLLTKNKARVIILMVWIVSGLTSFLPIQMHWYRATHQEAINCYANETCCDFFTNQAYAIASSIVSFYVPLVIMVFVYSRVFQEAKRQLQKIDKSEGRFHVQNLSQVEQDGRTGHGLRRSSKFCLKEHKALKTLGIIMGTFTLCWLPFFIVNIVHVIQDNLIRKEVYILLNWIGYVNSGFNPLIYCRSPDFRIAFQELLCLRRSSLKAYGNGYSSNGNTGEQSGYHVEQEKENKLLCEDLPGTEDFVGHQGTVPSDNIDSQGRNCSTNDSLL
Chain of Androgen receptor (Rattus norvegicus) (P15207 whole entry, looked up): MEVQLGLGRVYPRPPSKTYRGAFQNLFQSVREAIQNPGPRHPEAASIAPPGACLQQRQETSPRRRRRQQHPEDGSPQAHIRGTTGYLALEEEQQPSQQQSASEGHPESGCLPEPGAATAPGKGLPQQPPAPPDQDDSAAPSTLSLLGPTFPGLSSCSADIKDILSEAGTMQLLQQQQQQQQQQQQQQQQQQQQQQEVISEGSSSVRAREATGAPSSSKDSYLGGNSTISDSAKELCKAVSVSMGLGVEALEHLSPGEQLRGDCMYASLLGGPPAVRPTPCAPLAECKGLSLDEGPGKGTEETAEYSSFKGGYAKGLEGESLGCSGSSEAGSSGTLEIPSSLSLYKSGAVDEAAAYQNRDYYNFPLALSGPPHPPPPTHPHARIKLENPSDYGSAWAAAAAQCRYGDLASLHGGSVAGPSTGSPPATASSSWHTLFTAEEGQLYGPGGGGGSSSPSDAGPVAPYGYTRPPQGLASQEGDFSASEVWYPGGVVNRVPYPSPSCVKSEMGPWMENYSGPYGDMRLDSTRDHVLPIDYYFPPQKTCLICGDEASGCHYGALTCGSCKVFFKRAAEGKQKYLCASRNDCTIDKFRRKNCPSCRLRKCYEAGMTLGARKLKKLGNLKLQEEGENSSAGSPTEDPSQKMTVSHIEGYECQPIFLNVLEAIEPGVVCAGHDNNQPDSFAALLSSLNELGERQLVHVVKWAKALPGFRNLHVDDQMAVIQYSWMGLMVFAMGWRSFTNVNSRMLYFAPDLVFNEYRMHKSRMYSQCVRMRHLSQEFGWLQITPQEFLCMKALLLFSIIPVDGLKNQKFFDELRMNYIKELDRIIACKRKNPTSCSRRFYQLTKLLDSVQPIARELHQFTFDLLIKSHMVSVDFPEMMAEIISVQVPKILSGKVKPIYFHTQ
Chain of Adenosine receptor A2a (Homo sapiens) (P29274 whole entry, looked up): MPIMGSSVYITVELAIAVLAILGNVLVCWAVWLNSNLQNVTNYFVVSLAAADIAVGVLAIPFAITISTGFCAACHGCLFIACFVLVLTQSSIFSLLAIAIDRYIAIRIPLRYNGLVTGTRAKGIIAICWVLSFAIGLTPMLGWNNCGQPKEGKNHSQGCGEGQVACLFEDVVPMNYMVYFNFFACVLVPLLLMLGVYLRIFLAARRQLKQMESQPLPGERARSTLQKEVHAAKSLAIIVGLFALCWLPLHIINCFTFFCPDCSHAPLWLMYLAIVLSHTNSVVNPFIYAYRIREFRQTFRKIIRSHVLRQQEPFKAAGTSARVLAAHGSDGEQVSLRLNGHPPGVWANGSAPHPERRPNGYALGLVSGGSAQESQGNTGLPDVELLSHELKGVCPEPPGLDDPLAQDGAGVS
Chain of B1 bradykinin receptor (Homo sapiens) (P46663 whole entry, looked up): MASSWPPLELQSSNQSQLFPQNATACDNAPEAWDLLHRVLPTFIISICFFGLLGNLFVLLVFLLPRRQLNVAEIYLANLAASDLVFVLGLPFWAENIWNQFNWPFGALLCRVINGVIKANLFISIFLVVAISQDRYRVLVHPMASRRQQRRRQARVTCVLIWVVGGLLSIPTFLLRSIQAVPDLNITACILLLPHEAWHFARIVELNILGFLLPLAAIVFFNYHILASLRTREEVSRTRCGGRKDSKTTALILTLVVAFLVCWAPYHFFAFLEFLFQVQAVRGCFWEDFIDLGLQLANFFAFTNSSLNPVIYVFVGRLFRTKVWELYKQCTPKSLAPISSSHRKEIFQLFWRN
Chain of Adenosine receptor A1 (Homo sapiens) (P30542 whole entry, looked up): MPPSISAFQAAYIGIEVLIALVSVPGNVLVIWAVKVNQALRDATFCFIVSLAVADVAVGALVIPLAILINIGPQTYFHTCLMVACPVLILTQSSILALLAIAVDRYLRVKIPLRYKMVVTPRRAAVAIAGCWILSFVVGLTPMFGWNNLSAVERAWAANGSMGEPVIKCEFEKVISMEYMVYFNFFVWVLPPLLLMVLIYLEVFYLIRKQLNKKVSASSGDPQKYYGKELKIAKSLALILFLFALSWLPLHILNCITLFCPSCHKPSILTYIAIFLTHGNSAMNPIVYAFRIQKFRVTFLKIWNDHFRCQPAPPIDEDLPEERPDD
Chain of Beta-1 adrenergic receptor (Homo sapiens) (P08588 whole entry, looked up): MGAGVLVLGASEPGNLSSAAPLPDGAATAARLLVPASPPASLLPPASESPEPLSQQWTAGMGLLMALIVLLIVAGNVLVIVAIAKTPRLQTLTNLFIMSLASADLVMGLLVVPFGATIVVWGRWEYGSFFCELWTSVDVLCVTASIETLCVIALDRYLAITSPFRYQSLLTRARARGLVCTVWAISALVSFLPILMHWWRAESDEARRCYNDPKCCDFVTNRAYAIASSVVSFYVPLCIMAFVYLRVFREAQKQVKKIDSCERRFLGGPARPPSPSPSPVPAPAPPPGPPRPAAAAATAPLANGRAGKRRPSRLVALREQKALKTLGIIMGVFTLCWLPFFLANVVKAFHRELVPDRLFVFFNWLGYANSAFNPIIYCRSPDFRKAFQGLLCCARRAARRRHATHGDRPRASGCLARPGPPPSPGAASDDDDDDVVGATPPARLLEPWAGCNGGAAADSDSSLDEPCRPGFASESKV
Chain of Alpha-1B adrenergic receptor (Rattus norvegicus) (P15823 whole entry, looked up): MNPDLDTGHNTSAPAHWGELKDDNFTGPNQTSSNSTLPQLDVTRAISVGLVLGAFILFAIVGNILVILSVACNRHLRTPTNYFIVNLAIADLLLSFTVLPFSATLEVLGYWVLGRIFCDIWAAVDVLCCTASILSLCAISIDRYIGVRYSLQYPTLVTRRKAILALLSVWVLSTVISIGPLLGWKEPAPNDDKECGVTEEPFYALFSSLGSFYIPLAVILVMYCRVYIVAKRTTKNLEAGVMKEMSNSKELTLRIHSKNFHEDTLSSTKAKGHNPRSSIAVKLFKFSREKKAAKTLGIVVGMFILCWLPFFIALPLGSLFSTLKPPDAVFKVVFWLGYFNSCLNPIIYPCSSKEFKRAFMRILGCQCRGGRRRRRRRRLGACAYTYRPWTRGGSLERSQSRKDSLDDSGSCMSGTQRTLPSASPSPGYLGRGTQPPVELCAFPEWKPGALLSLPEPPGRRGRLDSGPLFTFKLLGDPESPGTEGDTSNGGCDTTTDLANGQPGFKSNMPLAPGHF

With `Cc1csc(N(C)C(=O)CSc2ccc(-c3ccccc3)nn2)n1`, the inhibition – broadly, the change of the read-out against control, counted positive when it falls – is -7% in test [1]; 4% in test [2]; 6% in [3]; 33% in test [4]; 10% in test [5]; 3% in [6]. Further, the inhibition came out at 16% in test [7]; 38% in test [8]; 10% in test [9]; 2% in test [10]; 31% in test [11]; 38% in test [12]. Besides, the inhibition in test [13] turned out to be 9%.
